Test results published in ChEMBL document CHEMBL3797089, “Morusin Induces TRAIL Sensitization by Regulating EGFR and DR5 in Human Glioblastoma Cells” (J Nat Prod, 2016).
The source made the active and inactive calls.

Legend:
[1] = Cytotoxicity against human U87MG cells assessed as cell death after 24 hrs by MTT assay in presence of TRAIL; format: functional, U-87MG ATCC
How it was run: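 U87MG cells (MEM, 10% FBS) were seeded at (3−5) × 10^3 cells/well and treated 1 day later with TRAIL at 100 ng/mL plus graded test compound for 24 h. Fresh medium with 1 mg/mL MTT was added for 2 h at 37 °C, then lysis buffer overnight at 37 °C, and OD was read at 570 nm. Data are mean ± SD from ≥3 independent experiments in triplicate.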

T98G [2] = experiment: Induction of apoptosis in human T98G cells assessed as increase in cleaved PARP levels at 2.5 uM after 24 hrs by Western blot analysis in presence of TRAIL; format: functional, cell-based
How it was run: (§1)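 U87MG and T98G given TRAIL 25 ng/mL plus morusin 2.5 μM together for 24 h; single-agent arms used TRAIL 50 ng/mL or morusin 5 μM. Lysates immunoblotted for cleaved caspase 3, 8, 9 and cleaved PARP, with β-actin as internal control.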

U-87 MG [3] = experiment: Induction of DR4 expression in human U87MG cells at 25 uM after 24 hrs by FITC-conjugated flow cytometric analysis; format: functional, cell-based; conditions: U-87MG ATCC
How it was run: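 Cells given 25 μM morusin for 24 h, then stained on ice for 30 min with 0.5 μg/mL FITC-conjugated anti-DR4, anti-DR5 or isotype IgG in FACS buffer. Surface expression read by flow cytometry.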

LN-18 = experiment: Induction of DR5 expression in human LN18 cells after 24 hrs by Western blot analysis; format: functional, cell-based
How it was run: (§2)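 Cells exposed to a range of morusin concentrations for 24 h. Cell extracts immunoblotted for DR4, DR5, DcR1 and DcR2, with β-actin as internal control and HRP-conjugated secondary antibodies (1:5000).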

U-87 MG [4] = experiment: Effect on cIAP1 expression in human U87MG cells at 12 to 25 uM after 24 hrs by Western blot analysis; format: functional, cell-based; conditions: U-87MG ATCC
How it was run: (§3)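 U87MG and U373MG exposed to a range of morusin concentrations for 24 h. Whole-cell extracts immunoblotted for cIAP1, with β-actin as internal control.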

[5] = Reduction of XIAP expression in human U87MG cells after 24 hrs by Western blot analysis; format: functional, cell-based; conditions: U-87MG ATCC
How it was run: (§4)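 U87MG (MEM) and U373MG (RPMI) cells were given graded morusin concentrations for 24 h. Whole-cell extracts were immunoblotted for anti-apoptotic proteins, with β-actin as loading control.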

[6] = Reduction of EGFR expression in human U87MG cells at 25 uM after 24 hrs by Western blot analysis; format: functional, cell-based; conditions: U-87MG ATCC
How it was run: (§5)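 LN18, U87MG, T98G, U251MG and U373MG glioblastoma cells were exposed to morusin for 24 h. Cells were maintained in DMEM, MEM or RPMI with 10% FBS at 37 °C and 5% CO2. Whole-cell lysates were Western blotted for receptor proteins, with β-actin as internal control.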

U373 MG [7] = experiment: Induction of DR5 expression in human U373MG cells after 24 hrs by Western blot analysis; format: functional, cell-based; conditions: U-373MG ATCC; how it was run: as §2
U-87 MG [8] = experiment: Induction of apoptosis in human U87MG cells assessed as increase in cleaved caspase 8 levels at 2.5 uM after 24 hrs by Western blot analysis in presence of TRAIL; format: functional, cell-based; conditions: U-87MG ATCC; how it was run: as §1
U-87 MG [9] = experiment: Induction of apoptosis in human U87MG cells assessed as increase in cleaved caspase 9 levels at 2.5 uM after 24 hrs by Western blot analysis in presence of TRAIL; format: functional, cell-based; conditions: U-87MG ATCC; how it was run: as §1
U-87 MG [10] = experiment: Effect on DR4 expression in human U87MG cells upto 25 uM after 24 hrs by Western blot analysis; format: functional, cell-based; conditions: U-87MG ATCC; how it was run: as §2
[11] = biological target: Signal transducer and activator of transcription 3 (Homo sapiens) (UniProt P40763); experiment: Inhibition of STAT3 phosphorylation in human U373MG cells measured up to 25 uM after 24 hrs by Western blot analysis; format: cell-based; conditions: U-373MG ATCC
How it was run: (§6)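 Cells grown in MEM (U87MG) or RPMI (U373MG) with 10% FBS, 5% CO2, 37 °C. Treated for 24 h with the indicated concentrations of morusin (DMSO stock). Whole-cell lysates immunoblotted for phosphorylated and total proteins, with β-actin as internal control.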

T98G [12] = experiment: Reduction of PDGFR expression in human T98G cells at 25 uM after 24 hrs by Western blot analysis; format: functional, cell-based; how it was run: as §5
U373 MG [13] = experiment: Effect on cIAP1 expression in human U373MG cells at 12 to 25 uM after 24 hrs by Western blot analysis; format: functional, cell-based; conditions: U-373MG ATCC; how it was run: as §3
U-251 = experiment: Induction of DR5 expression in human U251MG cells after 24 hrs by Western blot analysis; format: functional, cell-based; how it was run: as §2
[14] = Reduction of survivin mRNA expression in human U87MG cells at 25 uM by RT-qPCR analysis; format: functional, cell-based; conditions: U-87MG ATCC, TDE = time-dependent effect
How it was run: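 U87MG cells were exposed to 25 μM morusin over a time course. Total RNA (1 μg) was reverse transcribed, and XIAP and survivin transcripts were measured by RT-qPCR against GAPDH. Results are mean ± SD from at least three independent experiments.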

[15] = Reduction of XIAP expression in human U87MG cells at 25 uM by Western blot analysis; format: functional, cell-based; conditions: U-87MG ATCC, TDE = time-dependent effect
How it was run: (§7)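 Time course: U87MG and U373MG cells were exposed to 25 μM morusin for the indicated times. Whole-cell extracts were Western blotted, with β-actin as internal control.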

[16] = biological target: Epidermal growth factor receptor (Homo sapiens) (UniProt P00533); experiment: Inhibition of EGFR phosphorylation in human U373MG cells measured up to 25 uM after 24 hrs by Western blot analysis; format: cell-based; conditions: U-373MG ATCC
How it was run: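 U87MG and U373MG exposed to a range of morusin concentrations for 24 h. Whole-cell lysates immunoblotted for phosphorylated EGFR, with β-actin as internal control.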

U373 MG [17] = experiment: Effect on DcR1 expression in human U373MG cells upto 25 uM after 24 hrs by Western blot analysis; format: functional, cell-based; conditions: U-373MG ATCC; how it was run: as §2
[18] = Reduction of survivin expression in human U373MG cells after 24 hrs by Western blot analysis; format: functional, cell-based; conditions: U-373MG ATCC; how it was run: as §4
[19] = biological target: Signal transducer and activator of transcription 3 (Homo sapiens) (UniProt P40763); experiment: Inhibition of STAT3 phosphorylation in human U87MG cells measured up to 25 uM after 24 hrs by Western blot analysis; format: cell-based; conditions: U-87MG ATCC; how it was run: as §6
U373 MG [20] = experiment: Effect on cIAP1 expression in human U373MG cells at 25 uM after 3 to 18 hrs by Western blot analysis; format: functional, cell-based; conditions: U-373MG ATCC
How it was run: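 Time course: U87MG and U373MG cells held at 25 μM morusin for the times indicated. Extracts immunoblotted (cIAP1 or DR5), with β-actin as loading control.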

[21] = Reduction of survivin expression in human U87MG cells at 25 uM by Western blot analysis; format: functional, cell-based; conditions: U-87MG ATCC, TDE = time-dependent effect; how it was run: as §7
[22] = Cytotoxicity against human U251MG cells assessed as reduction in cell viability after 24 hrs by MTT assay; format: functional, cell-based; conditions: U-251, 24 h
How it was run: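 Seeded 3–5 × 10^3 cells/well, treated the next day with a range of morusin (DMSO stock) for 24 h, 37 °C, 5% CO2. Then fresh medium with 1 mg/mL MTT for 2 h at 37 °C, lysis buffer overnight at 37 °C, OD 570 nm. Mean ± SD from at least three independent experiments in triplicate.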

[23] = Reduction of survivin mRNA expression in human U87MG cells after 24 hrs by RT-qPCR analysis; format: functional, cell-based; conditions: U-87MG ATCC
How it was run: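 U87MG cells were treated with graded morusin for 24 h. Total RNA was extracted with TRI Reagent, and 1 μg was reverse transcribed. XIAP and survivin mRNA were quantified by RT-qPCR, normalized to GAPDH. Results are mean ± SD from at least three independent experiments; unpaired t-test.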

Signal transducer and activator of transcription 3 (Homo sapiens), sequence (P40763 whole entry): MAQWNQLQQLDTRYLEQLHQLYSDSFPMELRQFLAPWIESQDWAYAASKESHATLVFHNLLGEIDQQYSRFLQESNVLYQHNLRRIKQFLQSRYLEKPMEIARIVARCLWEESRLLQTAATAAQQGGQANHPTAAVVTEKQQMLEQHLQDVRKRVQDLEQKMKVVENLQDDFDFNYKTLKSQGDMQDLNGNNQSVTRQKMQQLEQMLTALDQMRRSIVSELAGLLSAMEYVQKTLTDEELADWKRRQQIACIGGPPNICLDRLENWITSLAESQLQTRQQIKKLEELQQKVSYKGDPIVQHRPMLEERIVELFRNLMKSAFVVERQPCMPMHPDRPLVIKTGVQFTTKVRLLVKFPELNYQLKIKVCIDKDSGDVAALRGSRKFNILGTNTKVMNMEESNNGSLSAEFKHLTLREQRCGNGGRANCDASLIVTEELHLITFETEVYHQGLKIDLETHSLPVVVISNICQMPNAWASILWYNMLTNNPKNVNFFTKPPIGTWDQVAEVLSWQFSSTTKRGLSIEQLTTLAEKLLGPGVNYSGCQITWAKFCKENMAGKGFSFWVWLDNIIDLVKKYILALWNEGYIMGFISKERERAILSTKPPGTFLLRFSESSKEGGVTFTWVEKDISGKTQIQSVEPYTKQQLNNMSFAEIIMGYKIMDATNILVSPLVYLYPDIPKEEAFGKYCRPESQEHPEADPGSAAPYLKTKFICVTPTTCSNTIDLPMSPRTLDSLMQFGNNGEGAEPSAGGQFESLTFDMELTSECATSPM
Epidermal growth factor receptor (Homo sapiens), sequence (P00533 whole entry): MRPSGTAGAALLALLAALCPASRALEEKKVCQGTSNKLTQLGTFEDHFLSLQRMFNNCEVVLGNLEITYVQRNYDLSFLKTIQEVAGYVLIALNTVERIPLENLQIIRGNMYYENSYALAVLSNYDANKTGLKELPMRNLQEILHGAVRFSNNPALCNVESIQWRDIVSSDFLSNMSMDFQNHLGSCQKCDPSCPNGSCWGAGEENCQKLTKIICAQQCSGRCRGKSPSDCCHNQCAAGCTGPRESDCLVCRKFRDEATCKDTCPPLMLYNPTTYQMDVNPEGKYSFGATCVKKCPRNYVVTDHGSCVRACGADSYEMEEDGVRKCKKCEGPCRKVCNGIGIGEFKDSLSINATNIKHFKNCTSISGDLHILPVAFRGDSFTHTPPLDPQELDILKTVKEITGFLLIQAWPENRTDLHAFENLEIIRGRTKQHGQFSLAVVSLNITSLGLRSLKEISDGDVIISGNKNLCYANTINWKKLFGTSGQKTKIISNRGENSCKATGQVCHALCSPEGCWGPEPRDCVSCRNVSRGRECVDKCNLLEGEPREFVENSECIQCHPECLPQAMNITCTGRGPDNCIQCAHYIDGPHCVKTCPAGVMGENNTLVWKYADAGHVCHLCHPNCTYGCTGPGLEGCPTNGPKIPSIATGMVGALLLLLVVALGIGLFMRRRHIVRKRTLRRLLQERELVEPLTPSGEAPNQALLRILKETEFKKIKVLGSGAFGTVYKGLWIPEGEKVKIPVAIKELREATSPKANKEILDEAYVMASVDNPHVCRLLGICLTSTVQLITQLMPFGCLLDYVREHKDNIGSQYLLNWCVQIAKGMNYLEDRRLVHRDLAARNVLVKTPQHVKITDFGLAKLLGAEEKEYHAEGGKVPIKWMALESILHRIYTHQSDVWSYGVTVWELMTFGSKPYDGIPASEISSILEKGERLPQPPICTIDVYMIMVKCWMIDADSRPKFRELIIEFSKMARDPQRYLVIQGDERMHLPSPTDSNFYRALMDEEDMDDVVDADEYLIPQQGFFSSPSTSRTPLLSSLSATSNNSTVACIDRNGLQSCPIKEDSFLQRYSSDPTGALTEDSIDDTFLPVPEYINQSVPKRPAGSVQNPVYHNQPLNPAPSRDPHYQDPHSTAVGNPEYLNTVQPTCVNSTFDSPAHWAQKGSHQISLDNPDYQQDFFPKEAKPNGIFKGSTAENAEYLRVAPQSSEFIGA

CC(C)=CCc1c(-c2ccc(O)cc2O)oc2c3c(cc(O)c2c1=O)OC(C)(C)C=C3 [MORUSIN]
inactive: Activity (U-87 MG [3]) | Activity (U-87 MG [4]) | Activity (U-87 MG [10]) | Activity (U373 MG [13]) | Activity (U373 MG [17]) | Activity (U373 MG [20])
24 µM: IC50 [22]
active: Activity (T98G [2]) | Activity (LN-18) Dose-dependent effect | inhibition [5] Dose-dependent effect | Activity [6] | Activity (U373 MG [7]) Dose-dependent effect | Activity (U-87 MG [8]) | Activity (U-87 MG [9]) | inhibition [11] | Activity (T98G [12]) | Activity (U-251) Dose-dependent effect | Activity [14] tde | inhibition [15] tde | inhibition [16] | inhibition [18] Dose-dependent effect | inhibition [19] | inhibition [21] tde | Activity [23] Dose-dependent effect
29%: Activity [1]
